Consider four compounds from article PMC3983348 (Journal of Medicinal Chemistry, 2014).

The test system of data set [1] is ovarian, OVCAR-3. The conditions noted are these: read-out: cytotoxicity GI50, ovarian, OVCAR-3; five-dose assay; cited from earlier work.
Data set [2] concerns colon, HCT-116. Conditions: read-out: cytotoxicity GI50, colon, HCT-116; five-dose assay; cited from earlier work.
For data set [3], the system named is melanoma, UACC-62. The conditions noted are these: read-out: cytotoxicity GI50, melanoma, UACC-62; five-dose assay; cited from earlier work.
In data set [4] the target is T1, recombinant Top1 (Homo sapiens, UniProt P11387).
T1 sequence (P11387 1-765): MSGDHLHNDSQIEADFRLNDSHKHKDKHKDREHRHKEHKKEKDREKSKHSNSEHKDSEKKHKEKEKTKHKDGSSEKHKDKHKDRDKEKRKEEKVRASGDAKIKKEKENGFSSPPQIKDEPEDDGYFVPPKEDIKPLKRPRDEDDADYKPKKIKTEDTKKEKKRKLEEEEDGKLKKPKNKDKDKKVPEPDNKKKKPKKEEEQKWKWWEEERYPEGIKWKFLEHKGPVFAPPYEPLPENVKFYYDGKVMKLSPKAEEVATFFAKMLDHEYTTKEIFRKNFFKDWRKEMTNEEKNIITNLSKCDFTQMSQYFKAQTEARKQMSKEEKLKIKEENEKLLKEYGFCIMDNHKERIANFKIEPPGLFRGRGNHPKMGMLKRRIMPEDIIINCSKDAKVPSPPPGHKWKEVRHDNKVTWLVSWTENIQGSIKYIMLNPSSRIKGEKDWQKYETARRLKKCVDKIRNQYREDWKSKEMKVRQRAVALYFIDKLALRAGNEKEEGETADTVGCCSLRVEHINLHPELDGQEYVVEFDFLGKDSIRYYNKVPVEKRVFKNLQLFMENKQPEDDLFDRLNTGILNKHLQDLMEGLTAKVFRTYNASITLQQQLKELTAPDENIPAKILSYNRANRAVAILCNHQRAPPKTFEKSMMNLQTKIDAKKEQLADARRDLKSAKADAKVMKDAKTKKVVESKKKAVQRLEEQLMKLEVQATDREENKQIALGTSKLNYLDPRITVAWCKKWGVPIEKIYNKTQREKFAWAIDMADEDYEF
Also on record: key to the marks not given beside the values. The conditions noted are these: score based on the activity of 1 μM camptothecin; cited from earlier work.

For data set [5], the system named is lung, HOP-62. Conditions: read-out: cytotoxicity GI50, lung, HOP-62; five-dose assay; cited from earlier work.
The test system of data set [6] is renal, SN12C. The conditions noted are these: read-out: cytotoxicity GI50, renal, SN12C; five-dose assay; cited from earlier work.
For data set [7], the system named is breast, MCF7. Conditions: read-out: cytotoxicity GI50, breast, MCF7; five-dose assay; cited from earlier work.
The test system of another data set is CNS, SF-539. The conditions noted are these: read-out: cytotoxicity GI50, CNS, SF-539; five-dose assay; cited from earlier work.
Data set [8] concerns panel of 60 different human cancer cell lines. Conditions: mean graph midpoint, five-dose assay; cited from earlier work.
The subject of data set [9] is prostate, DU-145. Conditions: read-out: cytotoxicity GI50, prostate, DU-145; five-dose assay; cited from earlier work.
Data set [10] concerns prostate, DU-145. The data set is described as follows: NCI-60 five-dose assay, DU-145. Type of data set: cell-based. Conditions: Homo sapiens, DU-145, read-out: cytotoxicity GI50, prostate, DU-145. In outline: (§1)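 Run in the National Cancer Institute's NCI-60 human cancer cell panel. Test compounds were first screened in a one-dose assay at 10–5 M, reading growth percent relative to vehicle-treated control.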

The subject of data set [11] is renal, SN12C. The data set can be described thus: NCI-60 five-dose assay, SN12C. It is filed as cell-based. Conditions: Homo sapiens, read-out: cytotoxicity GI50, renal, SN12C. The procedure, abridged:
as §1

The subject of data set [12] is colon, HCT-116. The data set can be described thus: NCI-60 five-dose assay, HCT-116. It is filed as cell-based. Conditions: Homo sapiens, HCT-116, read-out: cytotoxicity GI50, colon, HCT-116. The procedure, abridged:
as §1

Data set [13] relates to breast, MCF7. The data set can be described thus: NCI-60 five-dose assay, MCF7. It is filed as cell-based. Conditions: Homo sapiens, MCF7, read-out: cytotoxicity GI50, breast, MCF7. In outline: as §1
The subject of data set [14] is ovarian, OVCAR-3. The data set is described as follows: NCI-60 five-dose assay, OVCAR-3. Type of data set: cell-based. Conditions: Homo sapiens, OVCAR-3, read-out: cytotoxicity GI50, ovarian, OVCAR-3. The procedure, abridged: as §1
For data set [15], the system named is melanoma, UACC-62. The data set can be described thus: NCI-60 five-dose assay, UACC-62. It is filed as cell-based. Conditions: Homo sapiens, UACC-62, read-out: cytotoxicity GI50, melanoma, UACC-62. The procedure, abridged: as §1
The test system of data set [16] is lung, HOP-62. The data set is described as follows: NCI-60 five-dose assay, HOP-62. Type of data set: cell-based. Conditions: Homo sapiens, HOP-62, read-out: cytotoxicity GI50, lung, HOP-62. The procedure, abridged:
as §1

Data set [17] addresses T1, recombinant Top1. The data set is described as follows: Top1-mediated DNA cleavage assay. Type of data set: biochemical. Conditions: compound-induced DNA cleavage, score based on the activity of 1 μM camptothecin.
The subject of a further data set is ∼60 cancer cell lines. The data set can be described thus: NCI-60 one-dose assay. It is filed as cell-based. The conditions noted are these: Homo sapiens, read-out: mean growth, %, 10 μM compound, one-dose assay, relative to vehicle-treated control. The procedure, abridged: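 Single-dose screen at 10–5 M across the ~60 human cancer cell lines of the NCI-60 panel. Growth percent of treated cells was expressed relative to vehicle-treated controls and averaged over the panel.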

For data set [18], the system named is panel of 60 different human cancer cell lines. The data set can be described thus: NCI-60 five-dose assay, mean graph midpoint. Type of data set: cell-based. The conditions noted are these: mean graph midpoint of growth inhibition, five-dose assay 10^–8 to 10^–4 M.

Like-named read-outs stand apart in the source and are kept apart here.

As for `COc1cc2c3c(n(CCCN4CCOCC4)c(=O)c2cc1OC)-c1cc2c(cc1C3=O)OCO2` [Compound 4, 2,3-Dimethoxy-6-(3-morpholinopropyl)-5,6-dihydro-8,9-methylenedioxy-5,12-dioxoindeno[1,2-c]isoquinoline], the GI50 – broadly, the concentration at which growth is held to half of that of the control – in the data set on ovarian, OVCAR-3 [1] is 74.1 µM; in the data set on colon, HCT-116 [2], 1.15 µM; in the data set with melanoma, UACC-62 [3], 0.03 µM; with lung, HOP-62 [5], 1.78 µM; in the data set with renal, SN12C [6], 0.813 µM; with breast, MCF7 [7], 0.37 µM. The GI50 in the data set with CNS, SF-539 was 0.04 µM; with prostate, DU-145 [9], 0.155 µM. For the same compound, the Top1 cleavage entry at recombinant Top1 [4] is recorded as “++++”. The MGM in data set [8] is 4.64 ± 1.25 µM.
On to `COc1cc2c3c(n(CCCn4ccnc4)c(=O)c2cc1OC)-c1cc2c(cc1C3=O)OCO2` [Compound 5, 6-(3-(1H-Imidazol-1-yl)propyl)-2,3-dimethoxy-5,6-dihydro-8,9-methylendioxy-5,12-dioxoindeno[1,2-c]isoquinoline], for which the GI50 in the data set on ovarian, OVCAR-3 [1] was 0.085 µM; with colon, HCT-116 [2], under 0.01 µM; in the data set with melanoma, UACC-62 [3], under 0.01 µM; with lung, HOP-62 [5], under 0.01 µM; in the data set with renal, SN12C [6], under 0.01 µM; in the data set with CNS, SF-539, 0.037 µM. Also, in the data set with prostate, DU-145 [9], the GI50 is under 0.01 µM. In addition, on recombinant Top1 [4], the Top1 cleavage entry is given as “++++”. The MGM in [8] was 0.079 ± 0.023 µM.
As for `CC[C@@]1(O)C(=O)OCc2c1cc1n(c2=O)Cc2cc3ccccc3nc2-1` [Compound 1, camptothecin, reference compound], the GI50 with prostate, DU-145 [10] is 0.01 µM; in the data set with renal, SN12C [11] it was 0.02 µM; with colon, HCT-116 [12], 0.03 µM; in the data set with breast, MCF7 [13] it was 0.01 µM; with ovarian, OVCAR-3 [14], 0.22 µM; in the data set with melanoma, UACC-62 [15], 0.01 µM. Besides, in the data set on lung, HOP-62 [16], the GI50 was found to be 0.01 µM.
Regarding `O=C1c2ccccc2-c2c1c1ccc([N+](=O)[O-])cc1c(=O)n2C[C@H](O)[C@@H](O)[C@@H](O)[C@H](O)CO` [Compound 69, (2′S,3′R,4′S,5′R)-5,6-Dihydro-6-(2′,3′,4′,5′,6′-pentahydroxyhexyl)-3-nitro-5,11-dioxo-11H-indeno[1,2-c]isoquinoline], the Top1 cleavage result at recombinant Top1 [17] was “++++”. For the same compound, the GI50 in the data set with colon, HCT-116 [12] was 3.39 µM. For the same compound, the activity at 10 µM in the data set with ∼60 cancer cell lines was in the range of 51.5 to 73.2%. Further, the MGM in [18] amounted to 7.94 µM.
